Calls of active or inactive are those of the source. The calls are words filed in the database; no cut-off is given here.
Columns and labels:
[1] = biological target: Mitogen-activated protein kinase 14 (Homo sapiens) (UniProt Q16539); assay: Inhibition of p38alpha MAPK assessed as residual activity at 10 uM relative to control
Method in brief: (§1)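 Radioactivity-based enzymatic kinase assays run across a 124-kinase profiling panel (Dundee), reporting the remaining kinase activity relative to a control.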

[2] = tested on: Leucine-rich repeat serine/threonine-protein kinase 2 (Homo sapiens), Q5S007 [A2016T]; assay: Inhibition of LRRK2 A2016T mutant phosphorylation at Ser935 expressed in HEK293 cells at 1 to 3 uM after 90 mins by immunoblot analysis; type: cell-based
Leucine-rich repeat serine/threonine-protein kinase 2 (Homo sapiens), Q5S007 [A2016T], sequence (Q5S007 whole entry A2016T): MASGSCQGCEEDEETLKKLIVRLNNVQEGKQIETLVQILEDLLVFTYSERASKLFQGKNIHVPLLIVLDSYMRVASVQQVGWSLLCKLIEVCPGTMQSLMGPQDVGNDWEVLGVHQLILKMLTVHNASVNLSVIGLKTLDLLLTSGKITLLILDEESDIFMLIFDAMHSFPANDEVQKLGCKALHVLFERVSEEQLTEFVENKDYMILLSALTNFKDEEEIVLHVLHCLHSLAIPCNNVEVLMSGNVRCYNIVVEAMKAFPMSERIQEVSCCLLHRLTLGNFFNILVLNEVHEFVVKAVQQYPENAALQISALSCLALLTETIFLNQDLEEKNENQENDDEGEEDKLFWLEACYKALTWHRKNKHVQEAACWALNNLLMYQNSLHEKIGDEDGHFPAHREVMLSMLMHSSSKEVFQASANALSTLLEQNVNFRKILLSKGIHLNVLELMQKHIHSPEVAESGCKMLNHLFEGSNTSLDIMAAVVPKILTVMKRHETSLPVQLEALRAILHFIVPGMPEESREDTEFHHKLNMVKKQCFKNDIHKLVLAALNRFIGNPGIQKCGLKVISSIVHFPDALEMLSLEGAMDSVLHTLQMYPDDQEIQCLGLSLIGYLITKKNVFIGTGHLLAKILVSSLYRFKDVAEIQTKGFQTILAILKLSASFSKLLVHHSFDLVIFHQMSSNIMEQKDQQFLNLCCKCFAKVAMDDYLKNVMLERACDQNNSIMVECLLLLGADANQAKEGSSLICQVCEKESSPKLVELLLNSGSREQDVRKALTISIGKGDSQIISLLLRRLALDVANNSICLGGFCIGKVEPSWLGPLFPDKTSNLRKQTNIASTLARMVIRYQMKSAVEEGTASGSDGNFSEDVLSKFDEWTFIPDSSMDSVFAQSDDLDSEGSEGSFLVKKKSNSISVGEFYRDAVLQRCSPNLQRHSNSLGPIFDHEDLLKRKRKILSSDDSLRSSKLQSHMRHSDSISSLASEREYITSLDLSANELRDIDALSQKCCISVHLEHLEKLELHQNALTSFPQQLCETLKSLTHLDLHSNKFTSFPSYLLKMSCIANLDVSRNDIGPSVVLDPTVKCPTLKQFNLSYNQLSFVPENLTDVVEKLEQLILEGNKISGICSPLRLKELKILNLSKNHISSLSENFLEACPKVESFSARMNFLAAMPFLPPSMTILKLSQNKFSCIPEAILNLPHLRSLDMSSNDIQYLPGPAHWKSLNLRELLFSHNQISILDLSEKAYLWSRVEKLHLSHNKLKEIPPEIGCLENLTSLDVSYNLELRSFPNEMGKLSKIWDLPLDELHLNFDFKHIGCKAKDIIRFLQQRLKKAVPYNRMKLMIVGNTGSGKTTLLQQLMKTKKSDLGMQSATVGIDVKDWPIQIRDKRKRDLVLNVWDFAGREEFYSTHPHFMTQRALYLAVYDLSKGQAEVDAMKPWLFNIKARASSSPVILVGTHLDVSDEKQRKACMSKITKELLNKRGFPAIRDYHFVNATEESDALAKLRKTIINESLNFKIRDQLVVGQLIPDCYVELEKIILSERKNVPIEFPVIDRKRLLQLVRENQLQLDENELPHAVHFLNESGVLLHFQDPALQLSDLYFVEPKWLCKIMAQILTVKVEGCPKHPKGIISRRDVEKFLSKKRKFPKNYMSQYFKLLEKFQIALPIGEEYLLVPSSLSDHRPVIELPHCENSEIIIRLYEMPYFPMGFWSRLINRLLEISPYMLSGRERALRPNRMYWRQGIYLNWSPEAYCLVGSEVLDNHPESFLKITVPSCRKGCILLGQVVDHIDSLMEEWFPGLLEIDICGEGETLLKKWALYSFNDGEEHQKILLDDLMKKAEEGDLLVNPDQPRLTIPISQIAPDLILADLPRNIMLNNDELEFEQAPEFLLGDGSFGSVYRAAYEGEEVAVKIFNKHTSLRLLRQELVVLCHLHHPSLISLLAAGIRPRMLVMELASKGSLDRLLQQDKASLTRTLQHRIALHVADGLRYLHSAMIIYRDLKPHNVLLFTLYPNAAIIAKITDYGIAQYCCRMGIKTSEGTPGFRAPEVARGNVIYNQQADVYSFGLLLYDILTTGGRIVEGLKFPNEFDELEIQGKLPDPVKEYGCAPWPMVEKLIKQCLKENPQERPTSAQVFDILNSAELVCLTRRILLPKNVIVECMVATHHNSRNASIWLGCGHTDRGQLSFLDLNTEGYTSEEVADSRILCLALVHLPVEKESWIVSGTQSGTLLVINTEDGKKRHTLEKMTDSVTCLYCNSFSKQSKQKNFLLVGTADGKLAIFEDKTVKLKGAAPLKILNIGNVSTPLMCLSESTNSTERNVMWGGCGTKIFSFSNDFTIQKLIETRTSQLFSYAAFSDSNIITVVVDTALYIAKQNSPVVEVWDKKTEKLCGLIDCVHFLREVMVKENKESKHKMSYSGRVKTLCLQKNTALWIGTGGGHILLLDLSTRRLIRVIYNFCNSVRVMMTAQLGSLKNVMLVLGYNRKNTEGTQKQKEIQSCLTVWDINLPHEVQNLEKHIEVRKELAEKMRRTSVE

[3] = biological target: Serine/threonine-protein kinase pim-3 (Homo sapiens) (UniProt Q86V86); assay: Inhibition of PIM3 assessed as residual activity at 1 uM relative to control
[4] = biological target: Eukaryotic translation initiation factor 2-alpha kinase 3 (Homo sapiens) (UniProt Q9NZJ5); assay: Inhibition of EIF2AK3 assessed as residual activity at 1 uM relative to control
Eukaryotic translation initiation factor 2-alpha kinase 3 (Homo sapiens), sequence (Q9NZJ5 whole entry): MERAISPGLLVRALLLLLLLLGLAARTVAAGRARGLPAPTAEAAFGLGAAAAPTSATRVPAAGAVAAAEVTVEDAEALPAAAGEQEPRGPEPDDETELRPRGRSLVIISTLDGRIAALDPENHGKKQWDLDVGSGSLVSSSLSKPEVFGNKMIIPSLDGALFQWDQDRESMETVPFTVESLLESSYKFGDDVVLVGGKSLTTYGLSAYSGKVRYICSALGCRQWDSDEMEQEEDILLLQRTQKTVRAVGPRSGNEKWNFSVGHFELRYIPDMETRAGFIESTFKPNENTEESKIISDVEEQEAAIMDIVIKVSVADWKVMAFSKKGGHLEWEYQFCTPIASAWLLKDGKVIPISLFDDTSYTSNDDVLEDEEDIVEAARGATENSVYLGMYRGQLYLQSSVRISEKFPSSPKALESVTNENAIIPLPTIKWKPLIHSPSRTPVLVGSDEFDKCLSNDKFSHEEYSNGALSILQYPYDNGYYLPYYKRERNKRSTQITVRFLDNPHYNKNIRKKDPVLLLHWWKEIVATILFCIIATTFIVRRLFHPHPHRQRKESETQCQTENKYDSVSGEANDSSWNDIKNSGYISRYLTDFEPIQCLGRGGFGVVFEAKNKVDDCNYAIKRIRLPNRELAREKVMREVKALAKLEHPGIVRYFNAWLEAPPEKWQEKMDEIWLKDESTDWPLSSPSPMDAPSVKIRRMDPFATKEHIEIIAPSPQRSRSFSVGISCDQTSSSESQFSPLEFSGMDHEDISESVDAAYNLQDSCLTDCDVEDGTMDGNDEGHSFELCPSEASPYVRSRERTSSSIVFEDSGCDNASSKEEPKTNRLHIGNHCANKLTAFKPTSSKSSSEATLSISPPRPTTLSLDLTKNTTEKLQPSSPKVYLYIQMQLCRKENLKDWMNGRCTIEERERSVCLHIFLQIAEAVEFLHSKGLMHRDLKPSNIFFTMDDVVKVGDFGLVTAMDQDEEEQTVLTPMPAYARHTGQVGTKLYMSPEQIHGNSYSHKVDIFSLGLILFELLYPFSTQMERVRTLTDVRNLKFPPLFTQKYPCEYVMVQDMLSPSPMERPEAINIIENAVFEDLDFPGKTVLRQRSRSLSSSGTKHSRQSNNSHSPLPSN
Method in brief: (§2)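 Standard radioactivity-based enzymatic assays were run across a 124-kinase panel (Dundee profiling), with compound at 1 µM. Kinase activity was expressed relative to control.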

[5] = biological target: MAP kinase-activated protein kinase 5 (Homo sapiens) (UniProt Q8IW41); assay: Inhibition of PRAK assessed as residual activity at 1 uM relative to control
[6] = biological target: Dual specificity protein kinase TTK (Homo sapiens) (UniProt P33981); assay: Inhibition of TTK assessed as residual activity at 10 uM relative to control; method in brief: as §1
[7] = biological target: Receptor-interacting serine/threonine-protein kinase 2 (Homo sapiens) (UniProt O43353); assay: Inhibition of RIPK2 assessed as residual activity at 10 uM relative to control
Receptor-interacting serine/threonine-protein kinase 2 (Homo sapiens), sequence (O43353 whole entry): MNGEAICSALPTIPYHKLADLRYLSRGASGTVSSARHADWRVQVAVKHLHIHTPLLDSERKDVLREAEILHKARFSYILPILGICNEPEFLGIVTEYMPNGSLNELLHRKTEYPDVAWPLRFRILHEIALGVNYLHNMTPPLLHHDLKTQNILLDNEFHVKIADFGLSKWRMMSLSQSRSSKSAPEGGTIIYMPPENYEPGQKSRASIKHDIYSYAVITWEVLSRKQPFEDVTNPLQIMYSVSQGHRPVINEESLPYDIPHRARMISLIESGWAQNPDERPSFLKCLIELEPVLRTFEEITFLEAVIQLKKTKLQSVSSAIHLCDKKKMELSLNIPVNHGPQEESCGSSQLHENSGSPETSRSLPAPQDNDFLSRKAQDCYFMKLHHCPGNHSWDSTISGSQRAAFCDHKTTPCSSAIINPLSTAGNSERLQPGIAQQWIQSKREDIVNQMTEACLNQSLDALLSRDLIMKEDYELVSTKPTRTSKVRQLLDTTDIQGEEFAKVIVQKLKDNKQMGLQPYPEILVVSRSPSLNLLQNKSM

[8] = biological target: Serine/threonine-protein kinase pim-1 (Homo sapiens) (UniProt P11309); assay: Inhibition of PIM1 assessed as residual activity at 10 uM relative to control
Serine/threonine-protein kinase pim-1 (Homo sapiens), sequence (P11309 whole entry, looked up): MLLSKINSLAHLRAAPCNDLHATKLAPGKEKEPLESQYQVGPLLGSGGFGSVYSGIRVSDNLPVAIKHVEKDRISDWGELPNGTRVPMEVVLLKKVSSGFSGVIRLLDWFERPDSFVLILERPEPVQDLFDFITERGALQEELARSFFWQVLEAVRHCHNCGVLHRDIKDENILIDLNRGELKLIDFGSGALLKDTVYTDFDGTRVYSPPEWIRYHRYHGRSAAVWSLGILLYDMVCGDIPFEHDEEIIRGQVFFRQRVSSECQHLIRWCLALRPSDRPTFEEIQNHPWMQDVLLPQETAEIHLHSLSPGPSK

[9] = biological target: Leucine-rich repeat serine/threonine-protein kinase 2 (Homo sapiens, UniProt Q5S007); assay: Inhibition of wild type LRRK2 phosphorylation at Ser910 in human lymphoblastoid cells at 0.03 to 3 uM after 90 mins by Western blot analysis; type: cell-based
Leucine-rich repeat serine/threonine-protein kinase 2, sequence (Q5S007 whole entry): as the sequence (Q5S007 whole entry A2016T) above, with T2016A counted along it

[10] = Half life in Swiss albino mouse at 1 mg/kg, iv; type: ADME, organism-based; parameters: dose 1 mg/kg, route intravenous; settings: in vivo
Method in brief: (§3)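 Male Swiss Albino mice were given a single dose, either intravenous at 1 mg/kg or oral at 10 mg/kg. AUClast was measured in plasma and in brain. Half-life, plasma clearance, volume of distribution and oral bioavailability were derived from the plasma data.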

[11] = Inhibition of CK1 assessed as residual activity at 1 uM relative to control
[12] = biological target: Serine/threonine-protein kinase 26 (Homo sapiens) (UniProt Q9P289); assay: Inhibition of MST4 assessed as residual activity at 1 uM relative to control
Serine/threonine-protein kinase 26 (Homo sapiens), sequence (Q9P289 2-416 limits assumed): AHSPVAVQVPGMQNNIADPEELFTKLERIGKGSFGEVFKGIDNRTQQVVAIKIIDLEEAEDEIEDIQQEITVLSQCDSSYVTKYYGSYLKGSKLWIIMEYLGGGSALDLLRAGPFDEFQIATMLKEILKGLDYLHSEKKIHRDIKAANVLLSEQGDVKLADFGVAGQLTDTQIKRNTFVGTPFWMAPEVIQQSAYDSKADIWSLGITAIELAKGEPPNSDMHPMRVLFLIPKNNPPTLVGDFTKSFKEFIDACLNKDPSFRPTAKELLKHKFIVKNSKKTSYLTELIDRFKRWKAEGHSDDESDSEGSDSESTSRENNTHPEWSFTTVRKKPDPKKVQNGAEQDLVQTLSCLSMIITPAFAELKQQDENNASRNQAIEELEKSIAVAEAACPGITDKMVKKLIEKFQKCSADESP

[13] = biological target: Angiopoietin-1 receptor (Homo sapiens) (UniProt Q02763); assay: Inhibition of TIE2 assessed as residual activity at 10 uM relative to control; method in brief: as §1
[14] = tested on: Mus musculus; assay: Inhibition of LRRK2 phosphorylation at Ser910 in C57BL/6 mouse spleen at 50 mg/kg, po administered for 8 hrs followed by 2 hrs dosing; type: functional, organism-based; parameters: dose 50 mg/kg
Method in brief: (§4)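 Mice were dosed by oral gavage at 10 or 50 mg/kg. Brain, spleen and kidney were collected. Endogenous LRRK2 was resolved by SDS–PAGE and blotted with phospho-specific antibodies to Ser910 and Ser935 and with an antibody to total LRRK2.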

[15] = tested on: Leucine-rich repeat serine/threonine-protein kinase 2 (Homo sapiens), Q5S007 [A2016T]; assay: Inhibition of LRRK2 A2016T mutant phosphorylation at Ser910 expressed in HEK293 cells at 1 to 3 uM after 90 mins by immunoblot analysis; type: cell-based
[16] = biological target: Receptor tyrosine-protein kinase erbB-4 (Homo sapiens) (UniProt Q15303); assay: Inhibition of HER4 assessed as residual activity at 1 uM relative to control; method in brief: as §2
[17] = biological target: Tyrosine-protein kinase CSK (Homo sapiens) (UniProt P41240); assay: Inhibition of CSK assessed as residual activity at 1 uM relative to control; method in brief: as §2
[18] = tested on: Mus musculus; assay: Inhibition of LRRK2 phosphorylation at Ser935 in C57BL/6 mouse brain at 10 to 50 mg/kg, po administered for 8 hrs followed by 2 hrs dosing; type: functional, organism-based; method in brief: as §4
[19] = biological target: Mitogen-activated protein kinase 15 (Homo sapiens) (UniProt Q8TD08); assay: Inhibition of ERK8 assessed as residual activity at 1 uM relative to control; method in brief: as §2
[20] = biological target: Death-associated protein kinase 1 (Homo sapiens) (UniProt P53355); assay: Inhibition of DAPK1 assessed as residual activity at 10 uM relative to control
[21] = biological target: RAC-alpha serine/threonine-protein kinase (Homo sapiens) (UniProt P31749); assay: Inhibition of PKBalpha assessed as residual activity at 1 uM relative to control
[22] = biological target: MAP kinase-interacting serine/threonine-protein kinase 2 (Homo sapiens) (UniProt Q9HBH9); assay: Inhibition of MNK2 assessed as residual activity at 10 uM relative to control
[23] = biological target: Serine/threonine-protein kinase STK11 (Homo sapiens) (UniProt Q15831); assay: Inhibition of LKB1 assessed as residual activity at 1 uM relative to control
[24] = biological target: Dual specificity mitogen-activated protein kinase kinase 2 (Homo sapiens) (UniProt P36507); assay: Inhibition of MKK2 assessed as residual activity at 1 uM relative to control
[25] = tested on: Brain; assay: AUClast in Swiss albino mouse brain at 1 mg/kg, iv; type: ADME, organism-based; parameters: time 0 - last, dose 1 mg/kg, route intravenous; settings: in vivo; method in brief: as §3
[26] = biological target: Leucine-rich repeat serine/threonine-protein kinase 2 (Mus musculus) (UniProt Q5S006); assay: Inhibition of wild type LRRK2 phosphorylation at Ser935 in mouse 3T3 cells after 90 mins by Western blot analysis; type: cell-based
Method in brief: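 Mouse Swiss 3T3 cells treated with DMSO or increasing inhibitor concentrations for 90 min. Endogenous LRRK2 in lysates immunoblotted with purified phospho-specific antibodies to Ser910 and Ser935 and with a total LRRK2 antibody. Blots done in duplicate, representative of at least two independent experiments.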

[27] = tested on: Mus musculus; assay: Inhibition of LRRK2 phosphorylation at Ser910 in C57BL/6 mouse brain at 10 to 50 mg/kg, po administered for 8 hrs followed by 2 hrs dosing; type: functional, organism-based; method in brief: as §4
[28] = biological target: Eukaryotic translation initiation factor 2-alpha kinase 3 (Homo sapiens) (UniProt Q9NZJ5); assay: Inhibition of EIF2AK3 assessed as residual activity at 10 uM relative to control
[29] = biological target: Serine/threonine-protein kinase Sgk1 (Homo sapiens) (UniProt O00141); assay: Inhibition of SGK1 assessed as residual activity at 1 uM relative to control
[30] = tested on: Mus musculus; assay: Inhibition of LRRK2 phosphorylation at Ser935 in C57BL/6 mouse spleen at 50 mg/kg, po administered for 8 hrs followed by 2 hrs dosing; type: functional, organism-based; parameters: dose 50 mg/kg; method in brief: as §4
[31] = biological target: Glycogen synthase kinase-3 beta (Homo sapiens) (UniProt P49841); assay: Inhibition of GSK3b assessed as residual activity at 1 uM relative to control; method in brief: as §2
[32] = biological target: Tyrosine-protein kinase ZAP-70 (Homo sapiens) (UniProt P43403); assay: Inhibition of ZAP70 assessed as residual activity at 1 uM relative to control; method in brief: as §1

Activity [1]: 79%
inhibition [2]: Active
Activity [3]: 106%
Activity [4]: 101%
Activity [5]: 101%
Activity [6]: 47%
Activity [7]: 59%
Activity [8]: 101%
inhibition [9]: Active
half-life [10]: 11.3 h
Activity [11]: 102%
Activity [12]: 92%
Activity [13]: 5%
inhibition [15]: Active
Activity [16]: 36%
Activity [17]: 77%
Activity [21]: 102%
Activity [22]: 60%
Activity [23]: 94%
Activity [24]: 69%
AUClast [25]: 1318 ng·h/mL
inhibition [26]: Dose-dependent effect
Activity [28]: 95%
Activity [29]: 88%
Activity [31]: 104%
Activity [32]: 113%
SMILES: COc1cc(N2CCC(N3CCN(C)CC3)CC2)ccc1Nc1ncc(Cl)c(Nc2ccccc2S(=O)(=O)C(C)C)n1 [TAE-684]
inhibition [14]: Active
inhibition [18]: inactive
Activity [19]: 47%
Activity [20]: 79%
inhibition [27]: inactive
inhibition [30]: Active
